The record followed here is PubChem BioAssay AID617 (SRMLSC, 2007).

Molecules are shown by their SMILES.

In the test the test system is E. coli BW25113 ΔtolC growth inhibition, OD615. The experiment in a line: growth inhibitors of E. coli tolC mutant, dose response, strain BW25113 ΔtolC::kan (AID 617). In short, it runs like this: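 Test system: E. coli BW25113 ΔtolC::kan bacteria / Buffer or medium: kanamycin-containing LB broth, 50 µg/mL / Compound: serial dilution series of compound / Incubation: bacterial growth with compound for 20 h, 37 °C / Measured by: OD615 / Read-out basis: growth-inhibition IC50 from four-parameter logistic curve, bounds set to 0% and 100%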
One may read the IC50 as the concentration at which inhibition is half-maximal. For the compound `CCNc1nc(SCc2ccccc2)nc(N2CCOCC2)n1`, the IC50 is 17.8 µM.

On to `O=C(COc1cccc2ccccc12)N1CCN(c2ccccc2)CC1`, for which the IC50 is 22.6 µM.

In the case of `CC(C)(C)NC(=O)C(c1ccco1)N(C(=O)Cn1nnc(-c2ccc(F)cc2)n1)c1cccc(F)c1` (stereo unspecified), the concentration for half-maximal inhibition (IC50) was 20.9 µM.

Consider `CCc1cc(/C(Cc2ccc3ccccc3n2)=N\O)c(O)cc1O`, for which the IC50 was 8.41 µM.

In the case of `CCCCN(C)S(=O)(=O)c1ccc(C(=O)Nc2nnc(CSC)o2)cc1`, the IC50 was 0.86 µM.

Consider `CCN(CC)S(=O)(=O)c1ccc2[nH]cc(C(=O)NCCC3=CCCCC3)c(=O)c2c1`, for which the 50% inhibitory concentration (IC50) was 5.15 µM.

Turning to `N#Cc1c(NC(=O)CSc2n[nH]c(Cc3ccccc3)n2)oc(-c2ccccc2)c1-c1ccccc1`, the half-inhibitory concentration (IC50) is 7.4 µM.

On to `O=C(c1ccc(COc2ccc(Cl)cc2)o1)N1CCN(Cc2ccc3c(c2)OCO3)CC1`, for which the 50% inhibitory concentration (IC50) was 5.35 µM.

Turning to `Cc1ccc(C)c(SCC(=O)Nc2nnc(-c3ccccc3)o2)c1`, the half-inhibitory concentration (IC50) is 4.69 µM.

Take `Cc1cc(Cl)cc(C)c1OCCCCn1ccnc1`: the IC50 is 15 µM.

Consider `COc1cc2cc(C(c3nnnn3C3CCCCC3)N(C)C3CCCCC3)c(=O)[nH]c2cc1OC` (stereo unspecified), for which the IC50 is 9.71 µM.

For the compound `c1ccc2c(c1)oc1c(N3CCN(Cc4ccc5c(c4)OCO5)CC3)ncnc12`, the IC50 is 10.9 µM.

Turning to `O=C(CSc1ncnc2c1oc1ccccc12)N1CCCc2ccccc21`, the concentration for half-maximal inhibition (IC50) is 15.1 µM.

Regarding `CCC(CC)c1nnc(NC(=O)c2c(-c3ccccc3)noc2C)s1`, the IC50 is 19.8 µM.

In the case of `CCOC(=O)c1c(NC(=O)CN(CC)CC)sc2c1CCC2`, the half-inhibitory concentration (IC50) is 13.8 µM.

`O=C(Cc1ccccc1)Nc1ccccc1N1CCN(c2ccccc2)CC1`: the IC50 was 64.5 µM.

Turning to `Cc1ccccc1-c1nnc(SCc2ccccc2F)o1`, the IC50 was 25.8 µM.

As to `O=C(O)CCC(=O)N1CCc2cc(S(=O)(=O)N3CCC(Cc4ccccc4)CC3)ccc21`, the IC50 is 1.06 µM.

Regarding `N#Cc1nc(COc2ccc(Cl)cc2)oc1N1CCCCCC1`, the IC50 is 8.68 µM.

In the case of `O=C(c1cc2nc(-c3ccco3)cc(C(F)(F)F)n2n1)N1CCN(c2ccc(F)cc2)CC1`, the concentration for half-maximal inhibition (IC50) is 10.2 µM.

Regarding `CCn1cc(C(=O)Nc2nncs2)c(=O)c2cc(F)c(N3CCN(C(=O)c4ccco4)CC3)cc21`, the IC50 is 0.19 µM.

On to `Clc1ccc(Cn2ncc3c(NCc4ccco4)ncnc32)c(Cl)c1`, for which the concentration for half-maximal inhibition (IC50) is 53.4 µM.

Consider `Cc1ccc(NC(=O)N2CCC(c3nc4c(nnn4Cc4cccc(Cl)c4)c(=O)[nH]3)CC2)cc1`, for which the half-maximal inhibitory concentration (IC50) is 13.5 µM.

With `O=C(O)C1CC=CCC1C(=O)Nc1ccc(S(=O)(=O)N2CCCc3ccccc32)cc1` (stereo unspecified), the IC50 is 8.93 µM.

For the compound `Cc1cc(C)n(-c2nc(SCC(=O)N3CCCC3)c3c4c(sc3n2)CCCC4)n1`, the IC50 is 23.9 µM.

`COc1ccccc1N1CCN(c2nc(C)nc3c2oc2ccccc23)CC1`: the IC50 is 11.4 µM.

Turning to `N#Cc1c(NC(NC(=O)c2ccco2)C(=O)c2ccccc2)sc2c1CCCC2` (stereo unspecified), the IC50 was 13.5 µM.

With `Brc1ccccc1Cn1c(-c2cncs2)nc2ccccc21`, the half-maximal inhibitory concentration (IC50) was 10.6 µM.

As for `CCC(c1nnnn1C1CCCCC1)N(Cc1ccco1)Cc1cc2ccc(OC)cc2[nH]c1=O` (stereo unspecified), the half-inhibitory concentration (IC50) is 13.3 µM.

As for `Cc1cc(S(=O)(=O)N2CCN(c3ccccc3C)CC2)ccc1F`, the half-maximal inhibitory concentration (IC50) is 14.6 µM.

Turning to `COC(=O)c1ccc(OC)c(CSc2nnc(COc3ccccc3)o2)c1`, the concentration for half-maximal inhibition (IC50) was 23.1 µM.

For the compound `Cn1c(=O)c2c(SCc3cccnc3)nc(CC(C)(C)C)nc2n(C)c1=O`, the half-maximal inhibitory concentration (IC50) was 8.18 µM.

Take `Cn1ncc(C#N)c1/N=C/N(Cc1ccccc1)Cc1ccccc1`: the half-inhibitory concentration (IC50) is 7.5 µM.

On to `O=C(c1cc2nc(-c3ccco3)cc(C(F)(F)F)n2n1)N1CCN(c2ccccc2)CC1`, for which the IC50 is 10.3 µM.

Take `O=C(Nc1cccc(Cl)c1)N(CCN1CCOCC1)Cc1cccc(Cl)c1`: the IC50 is 6.44 µM.

`c1ccc(-c2nc(CSc3nnc(-c4cccs4)o3)cs2)cc1`: the half-inhibitory concentration (IC50) was 10.1 µM.

For `Cc1nn(-c2ccccc2)c(C)c1C(=O)Nc1nnc(-c2ccco2)o1`, the IC50 was 6.38 µM.

Consider `O=c1c2c(nc3n1CCCCC3)-c1ccccc1CC21CCCC1`, for which the half-maximal inhibitory concentration (IC50) is 14.1 µM.

As for `CCOC(=O)c1cnc(-n2nc(C)cc2C)nc1NCc1ccccc1`, the IC50 was 0.68 µM.

As to `CC1(C)Cc2c(c(N3CCCC3)nc3sc4c(N5CCN(CCO)CC5)ncnc4c23)CO1`, the concentration for half-maximal inhibition (IC50) was 18.1 µM.

As for `CC1CCN(S(=O)(=O)c2cccc(C(=O)NCc3cccs3)c2)CC1`, the IC50 was 33.4 µM.

With `COc1ccc(-c2nnc(SCc3cc(C)cc(C)c3)o2)cc1`, the IC50 is 6.77 µM.

On to `Cc1ccc(C)c(S(=O)(=O)C(C#N)c2nc3ccccc3nc2N2CCOCC2)c1` (stereo unspecified), for which the IC50 was 11.6 µM.

For the compound `CCCC(=O)c1ccc(N2CCCCCC2)c(F)c1`, the IC50 was 95.6 µM.

For `O=C(NC1CCCCC1)c1sc(=S)n2c1[nH]c(=O)c1ccccc12`, the half-maximal inhibitory concentration (IC50) was 0.83 µM.

With `O=C(Nc1cccc(C(F)(F)F)c1)N1CCC(c2nc(-c3ccc(F)cc3)no2)CC1`, the IC50 is 3.75 µM.

As to `Cc1c(C(=O)OC2CCCC2C)[nH]c2c1C(=O)CCC2` (stereo unspecified), the concentration for half-maximal inhibition (IC50) was 0.38 µM.

Take `Cc1ccc(Cl)cc1N1CCN(C(=O)CCS(=O)(=O)c2cccc3nonc23)CC1`: the IC50 is 44 µM.

On to `CCCCCCN=C(CC)c1c(O)n(CCCC)c(=O)[nH]c1=O`, for which the half-maximal inhibitory concentration (IC50) is 11.8 µM.

With `COc1ccc(C2(O)CC3CCC(C2)N3c2cc(C)nc(-c3ccccc3)n2)cc1` (stereo unspecified), the IC50 is 11.7 µM.

For `Cc1cc(C(=O)OCc2nc3ccccc3s2)c(C)o1`, the IC50 is 32.6 µM.

Take `COc1ccc(-c2[nH]ncc2-c2ccc3c(c2)OCCO3)c(O)c1`: the 50% inhibitory concentration (IC50) was 15.9 µM.

`CCCCOC(=O)CSc1nnc(-c2ccc(Cl)cc2Cl)o1`: the IC50 is 19.4 µM.

Regarding `COc1ccc(-c2cc3nc4c(c(N5CCC6(CC5)OCCO6)n3n2)CCCC4)cc1`, the IC50 is 28.8 µM.

As for `CCOC(=O)C1C(=O)C=C(c2ccc(OC)cc2)CC1c1ccco1` (stereo unspecified), the half-maximal inhibitory concentration (IC50) was 11.6 µM.

Consider `COc1ccccc1OCC(=O)N(Cc1nc(-c2ccccc2)no1)C1CCCCC1`, for which the concentration for half-maximal inhibition (IC50) was 12.7 µM.

`Cc1cccc(S(=O)(=O)Nc2nc3ccccc3nc2NCc2ccco2)c1`: the half-inhibitory concentration (IC50) is 6.92 µM.

On to `Cc1cccc(NC(=O)c2cc(NC(=O)C3CCCCC3C(=O)O)ccc2N2CCCCC2)c1` (stereo unspecified), for which the IC50 is 6.1 µM.

For `N=c1n(Cc2ccccc2)c2ccccc2n1CC(O)COc1ccccc1` (stereo unspecified), the IC50 was 21.2 µM.

Consider `Cc1cc(Nc2ccccc2)nc(-c2ccccc2O)n1`, for which the concentration for half-maximal inhibition (IC50) is 15.4 µM.

Regarding `CCc1cc2c3c(c(=O)oc2cc1O)CCCC3`, the concentration for half-maximal inhibition (IC50) is 33 µM.

Regarding `Cc1ccc(NC(=O)CN(C)S(=O)(=O)c2cccc3nsnc23)cc1Cl`, the IC50 was 17.8 µM.

Turning to `FC(F)(F)c1cccc(N2CCN(c3nnnn3-c3ccccc3)CC2)c1`, the IC50 is 20.8 µM.

Regarding `CC(C)Cc1cc(C(=O)Nc2cc(Br)ccc2O)no1`, the half-inhibitory concentration (IC50) is 5.72 µM.

For the compound `O=C(NCc1ccco1)c1ccc(S(=O)(=O)N2CCCc3ccccc32)cc1`, the half-maximal inhibitory concentration (IC50) is 30.2 µM.

Take `CCCCn1c(N2CCC(Cc3ccccc3)CC2)nc2c1c(=O)[nH]c(=O)n2C`: the IC50 was 5.96 µM.

Take `Nc1nc(CN2CCN(c3cccc(Cl)c3)CC2)nc(N2CCCc3ccccc32)n1`: the IC50 is 4.27 µM.

For the compound `CCn1c(=O)c(C(=O)Nn2c(C)nc3ccccc3c2=O)c(O)c2ccccc21`, the concentration for half-maximal inhibition (IC50) was 3.26 µM.

`N#Cc1nc(COc2ccccc2)oc1N1CCN(Cc2ccccc2)CC1`: the IC50 is 14.3 µM.

For `Cc1cccc(N2C(N)=C(C#N)C(C#N)(C#N)C2c2ccccc2)c1` (stereo unspecified), the IC50 was 13.3 µM.

`O=C(COc1ccccc1)Nc1ccccc1N1CCCCC1`: the IC50 is 25.6 µM.

Consider `CCSc1nnc(NC(=O)CSc2nccn2-c2cccc(C)c2C)s1`, for which the IC50 was 5.29 µM.

`Oc1ccccc1-c1cc(-c2ccc3c(c2)OCCO3)n[nH]1`: the IC50 is 8.15 µM.

`COc1ccc(-c2[nH]ncc2-c2cnn(-c3ccccc3)c2)c(O)c1`: the IC50 was 12.5 µM.

Consider `CCOC(=O)c1c(C)n(C)c2ccc(OCC(O)Cn3nc(C)c(Br)c3C)cc12` (stereo unspecified), for which the IC50 is 5.74 µM.

Turning to `c1ccc(-c2nc(NCc3ccco3)c3ccccc3n2)nc1`, the half-maximal inhibitory concentration (IC50) is 5.54 µM.

Turning to `O=C(CSc1ncn(-c2ccccc2)n1)Nc1nc2c(s1)CCCC2`, the IC50 is 16.9 µM.

For `CCCCOC(=O)Nc1cc(C(=O)OC)ccc1C(=O)OC`, the IC50 was 26.8 µM.

Turning to `Cn1c(=O)n(Cc2ccccc2)c(=O)c2c1nc1n2CCCN1Cc1ccccc1`, the IC50 was 42.8 µM.

For the compound `CCN(CC)c1ccc(-c2nn3c(-c4n[nH]c5c4CCC5)nnc3s2)cc1`, the IC50 was 20.8 µM.

As for `CC(OC(=O)c1ccccc1NCc1ccco1)C(=O)Nc1ncc(Cl)cc1Cl` (stereo unspecified), the half-inhibitory concentration (IC50) was 39.1 µM.

On to `Cc1ccc2[nH]c3c(c2c1)CCc1cn[nH]c1-3`, for which the concentration for half-maximal inhibition (IC50) is 17.8 µM.

For `[O-][N+]1=c2ccc(Nc3ccccc3)cc2=NC12CCCCC2`, the half-inhibitory concentration (IC50) is 15.3 µM.

`Cc1cccc(Cn2c(=O)c3c(nc4n3CCCN4Cc3ccccc3)n(C)c2=O)c1`: the IC50 was 20 µM.

As to `Cc1noc(NS(=O)(=O)c2ccc(NC(=O)Nc3ccc(Cl)c(Cl)c3)cc2)c1C`, the IC50 was 4.51 µM.

Regarding `CCC1CCCCN1S(=O)(=O)c1ccc2c(c1)CCN2C(=O)C1CCC1` (stereo unspecified), the half-maximal inhibitory concentration (IC50) was 14.7 µM.

For `CCN(CC)c1ccc(C(=O)Nc2cccc(F)c2)cc1`, the IC50 is 8.06 µM.

Turning to `O=C(Nc1ccc2nc(-c3cccs3)[nH]c2c1)c1ccco1`, the IC50 was 82.7 µM.

With `CC(C)N(Cc1nc(-c2ccc(Cl)cc2)no1)C(=O)CCC1CCCC1`, the IC50 is 15.5 µM.

In the case of `Cc1cccc(NC(=O)CSc2nnc(-c3cc(C)n(-c4ccccc4)c3C)o2)c1C`, the IC50 is 14 µM.

For the compound `O=C(CN(Cc1ccc2c(c1)OCO2)C(=O)CSc1nc2ccccc2o1)NC1CCCCC1`, the IC50 is 6.11 µM.

As to `O=c1n(Cc2ccc(Cl)cc2)c2sc3c(c2c2ncnn12)CCCC3`, the concentration for half-maximal inhibition (IC50) was 7.35 µM.

`COC(=O)c1sccc1NC(=O)c1csc(C)c1`: the IC50 is 23.1 µM.

With `CCC(=Nc1ccc(OC)cc1OC)c1c(O)n(C2CCCCC2)c(=O)[nH]c1=O`, the concentration for half-maximal inhibition (IC50) was 4.85 µM.

Turning to `CCOc1ccc(C(=O)N2CCN(c3cccc(C)c3C)CC2)cc1`, the half-inhibitory concentration (IC50) was 11 µM.

`CC1CCCCN1C(=O)CSc1nc(C2CC2)nc2c1cnn2-c1ccccc1` (stereo unspecified): the half-maximal inhibitory concentration (IC50) was 12.3 µM.
